This note sets out measurements from ChEMBL document CHEMBL1148487, “Chemical and functional identification and characterization of novel sulfated alpha-conotoxins from the cone snail Conus anemone” (J Med Chem, 2004).

Values joined by “and” are separate entries in the source; they are usually repeats but may differ in a detail not shown here. Equal values may be shown once.

Assay [1] has as its target Neuronal acetylcholine receptor; alpha3/beta2 (Rattus norvegicus, UniProt P04757+P12390). The assay can be described thus: Inhibition of rat Nicotinic acetylcholine receptor alpha3-beta2 expressed in Xenopus Oocytes. Type of assay: cell-based. The procedure, abridged: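 Rat nAChR subunit cRNAs (50 nL, 5–50 ng/µL) injected into Xenopus oocytes, kept at 19 °C in ND96 pH 7.4 with gentamycin; two-electrode voltage clamp at −70 mV, 2–10 days post-injection. Peptide added to static bath, 3–10 min before agonist; sub-1 nM also perfused 10–15 min. IC50 from fitted concentration–response curves with Hill slope.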

Assay [2] can be described thus: Inhibition ratio of rat alpha 3 beta 2 nicotinic acetylcholine receptor (nAChR) to that of at alpha 7 nicotinic acetylcholine receptor (nAChR).
For assay [3], the target named is Neuronal acetylcholine receptor subunit alpha-7 (Rattus norvegicus, UniProt Q05941). The assay can be described thus: Compound was evaluated for inhibition of rat Nicotinic acetylcholine receptor alpha-7 (nAChR) in Xenopus Oocytes. It is filed as cell-based. The procedure, abridged: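 Rat α7 nAChR cRNA (5–50 ng/µL, 50 nL) injected into Xenopus oocytes kept at 19 °C in ND96 (pH 7.4) plus gentamycin; two-electrode voltage clamp 2–10 days later at −70 mV. Peptide applied once three agonist responses differed <10%, added to static bath and incubated 3–10 min before agonist. IC50 and nH from concentration–response curve fit; 95% confidence intervals.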
Sequence of Neuronal acetylcholine receptor subunit alpha-7 (Q05941 whole entry): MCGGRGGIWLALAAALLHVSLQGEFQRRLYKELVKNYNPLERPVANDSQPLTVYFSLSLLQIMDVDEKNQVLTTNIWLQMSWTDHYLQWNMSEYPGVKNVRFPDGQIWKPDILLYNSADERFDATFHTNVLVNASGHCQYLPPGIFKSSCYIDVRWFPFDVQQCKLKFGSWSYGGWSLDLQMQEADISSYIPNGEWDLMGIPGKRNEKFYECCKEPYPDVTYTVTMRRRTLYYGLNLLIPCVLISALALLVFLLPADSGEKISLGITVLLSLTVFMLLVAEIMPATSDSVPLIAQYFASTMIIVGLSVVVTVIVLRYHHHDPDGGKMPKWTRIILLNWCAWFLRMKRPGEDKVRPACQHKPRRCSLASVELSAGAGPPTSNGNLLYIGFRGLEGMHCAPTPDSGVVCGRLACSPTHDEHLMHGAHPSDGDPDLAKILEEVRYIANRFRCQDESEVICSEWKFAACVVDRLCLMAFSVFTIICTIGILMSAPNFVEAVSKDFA

Sequence of Neuronal acetylcholine receptor; alpha3/beta2 (P04757 whole entry, the tested form may be a part): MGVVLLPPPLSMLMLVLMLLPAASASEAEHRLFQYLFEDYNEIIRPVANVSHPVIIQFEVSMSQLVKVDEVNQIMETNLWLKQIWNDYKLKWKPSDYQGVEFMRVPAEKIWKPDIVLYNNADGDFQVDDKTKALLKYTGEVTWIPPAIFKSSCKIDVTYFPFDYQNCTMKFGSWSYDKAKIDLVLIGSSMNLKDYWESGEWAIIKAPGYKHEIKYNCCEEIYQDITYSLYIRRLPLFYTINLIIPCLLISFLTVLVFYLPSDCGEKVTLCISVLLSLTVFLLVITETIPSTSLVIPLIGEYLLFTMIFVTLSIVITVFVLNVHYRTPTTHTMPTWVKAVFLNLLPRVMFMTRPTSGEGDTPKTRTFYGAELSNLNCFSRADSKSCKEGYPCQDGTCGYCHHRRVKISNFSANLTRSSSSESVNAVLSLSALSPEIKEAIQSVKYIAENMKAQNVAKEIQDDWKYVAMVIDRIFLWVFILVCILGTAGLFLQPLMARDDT
Sequence of Neuronal acetylcholine receptor; alpha3/beta2 (P12390 whole entry, the tested form may be a part): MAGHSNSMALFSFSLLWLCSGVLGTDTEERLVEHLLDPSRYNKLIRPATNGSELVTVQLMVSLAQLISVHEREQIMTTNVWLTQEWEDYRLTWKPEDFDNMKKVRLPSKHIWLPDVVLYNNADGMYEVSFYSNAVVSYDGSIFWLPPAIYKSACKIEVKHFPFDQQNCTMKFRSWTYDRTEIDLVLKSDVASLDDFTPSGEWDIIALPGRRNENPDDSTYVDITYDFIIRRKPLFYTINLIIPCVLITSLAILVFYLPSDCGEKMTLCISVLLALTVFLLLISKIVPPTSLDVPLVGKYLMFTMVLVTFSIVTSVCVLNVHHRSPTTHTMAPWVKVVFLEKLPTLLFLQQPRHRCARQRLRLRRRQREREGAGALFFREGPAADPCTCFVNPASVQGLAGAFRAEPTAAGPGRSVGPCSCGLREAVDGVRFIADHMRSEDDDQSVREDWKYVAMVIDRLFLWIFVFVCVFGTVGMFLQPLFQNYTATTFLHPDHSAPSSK

Broadly, the IC50 is the concentration needed to halve the response being measured. Consider `CC[C@H](C)[C@H](NC(=O)[C@H](Cc1c[nH]cn1)NC(=O)[C@H](CCC(N)=O)NC(=O)[C@H](CC(N)=O)NC(=O)[C@H](CC(N)=O)NC(=O)CNC(=O)[C@H](C)NC(=O)[C@H](CS)NC(=O)[C@H](C)NC(=O)[C@@H]1CCCN1C(=O)[C@H](Cc1c[nH]cn1)NC(=O)[C@H](CO)NC(=O)[C@H](CS)NC(=O)[C@H](CS)NC(=O)CN)C(=O)N[C@@H](CS)C(N)=O`, for which, in assay [1], the IC50 was 1.1 nM. For the compound `CC(C)C[C@H](NC(=O)[C@H](CC(N)=O)NC(=O)[C@H](CO)NC(=O)[C@H](Cc1cnc[nH]1)NC(=O)[C@H](CCC(=O)O)NC(=O)[C@H](CC(C)C)NC(=O)[C@H](Cc1cnc[nH]1)NC(=O)[C@H](CS)NC(=O)[C@@H](NC(=O)[C@@H]1CCCN1C(=O)[C@H](CC(N)=O)NC(=O)[C@H](CO)NC(=O)[C@H](CS)NC(=O)[C@H](CS)NC(=O)CN)C(C)C)C(=O)N[C@@H](CS)C(N)=O`, the IC50 in assay [1] was 0.5 nM. In assay [1], `C[C@H](NC(=O)[C@H](C)NC(=O)[C@H](CS)NC(=O)[C@H](C)NC(=O)[C@H]1CCCN1C(=O)[C@H](Cc1c[nH]cn1)NC(=O)[C@H](CO)NC(=O)[C@H](CS)NC(=O)[C@H](CS)NC(=O)CNC(=O)CNC(=O)CN)C(=O)N[C@@H](CC(N)=O)C(=O)N[C@@H](CC(N)=O)C(=O)N[C@@H](CCC(N)=O)C(=O)N[C@@H](CC(=O)O)C(=O)N[C@@H](Cc1ccc(O)cc1)C(=O)N[C@@H](CS)C(N)=O` registered a 50% inhibitory concentration (IC50) of 0.2 nM. Take `C[C@H](NC(=O)[C@H](C)NC(=O)[C@H](CS)NC(=O)[C@H](C)NC(=O)[C@H]1CCCN1C(=O)[C@H](Cc1cnc[nH]1)NC(=O)[C@H](CO)NC(=O)[C@H](CS)NC(=O)[C@H](CS)NC(=O)CNC(=O)CN)C(=O)N[C@@H](CC(N)=O)C(=O)N[C@@H](CC(N)=O)C(=O)N[C@@H](CCC(N)=O)C(=O)N[C@@H](CC(=O)O)C(=O)N[C@@H](Cc1ccc(OS(=O)(=O)O)cc1)C(=O)N[C@@H](CS)C(N)=O`: the IC50 in assay [1] was 0.64 nM.

With `CC(C)C[C@H](NC(=O)[C@H](CC(N)=O)NC(=O)[C@H](CO)NC(=O)[C@H](Cc1c[nH]cn1)NC(=O)[C@H](CCC(=O)O)NC(=O)[C@H](CC(C)C)NC(=O)[C@H](Cc1c[nH]cn1)NC(=O)[C@H](CS)NC(=O)[C@@H](NC(=O)[C@@H]1CCCN1C(=O)[C@H](CC(N)=O)NC(=O)[C@H](CO)NC(=O)[C@H](CS)NC(=O)[C@H](CS)NC(=O)CN)C(C)C)C(=O)N[C@@H](CS)C(N)=O`, the Ratio in assay [2] is 0.0025.

For the compound `C[C@H](NC(=O)[C@H](C)NC(=O)[C@H](CS)NC(=O)[C@H](C)NC(=O)[C@H]1CCCN1C(=O)[C@H](Cc1cnc[nH]1)NC(=O)[C@H](CO)NC(=O)[C@H](CS)NC(=O)[C@H](CS)NC(=O)CNC(=O)CN)C(=O)N[C@@H](CC(N)=O)C(=O)N[C@@H](CC(N)=O)C(=O)N[C@@H](CCC(N)=O)C(=O)N[C@@H](CC(=O)O)C(=O)N[C@@H](Cc1ccc(O)cc1)C(=O)N[C@@H](CS)C(=O)O`, it took 0.54 nM to reach half-maximal inhibition in assay [1] (IC50). `C[C@H](NC(=O)[C@H](C)NC(=O)[C@H](CS)NC(=O)[C@H](C)NC(=O)[C@H]1CCCN1C(=O)[C@H](Cc1cnc[nH]1)NC(=O)[C@H](CO)NC(=O)[C@H](CS)NC(=O)[C@@H](N)CS)C(=O)N[C@@H](CC(N)=O)C(=O)N[C@@H](CC(N)=O)C(=O)N[C@@H](CCC(N)=O)C(=O)N[C@@H](CC(=O)O)C(=O)N[C@@H](Cc1ccc(O)cc1)C(=O)N[C@@H](CS)C(N)=O` displayed a half-maximal inhibitory concentration (IC50) in assay [1] of 5.84 nM.

`C[C@H](NC(=O)[C@H](CS)NC(=O)[C@H](C)NC(=O)[C@H]1CCCN1C(=O)[C@H](CC1=CNCN1)NC(=O)[C@H](CO)NC(=O)[C@H](CS)NC(=O)[C@H](CS)NC(=O)CN)C(=O)N[C@@H](CC(N)=O)C(=O)N[C@@H](CC(N)=O)C(=O)N[C@@H](CCC(N)=O)C(=O)N[C@@H](CC(=O)O)C(=O)N[C@@H](Cc1ccc(O)cc1)C(=O)N[C@@H](CS)C(N)=O` came in with an IC50 in assay [1] of 0.17 nM. Take `C[C@H](NC(=O)[C@H](C)NC(=O)[C@H](CS)NC(=O)[C@H](C)NC(=O)[C@H]1CCCN1C(=O)[C@H](Cc1c[nH]cn1)NC(=O)[C@H](CO)NC(=O)[C@H](CS)NC(=O)[C@H](CS)NC(=O)CNC(=O)CN)C(=O)N[C@@H](CC(N)=O)C(=O)N[C@@H](CC(N)=O)C(=O)N[C@@H](CCC(N)=O)C(=O)N[C@@H](CC(=O)O)C(=O)N[C@@H](Cc1ccc(O)cc1)C(=O)N[C@@H](CS)C(N)=O`: the half-maximal inhibitory concentration (IC50) was 76 nM in assay [3]; 0.28 nM and 0.3 nM in assay [1]. For the same compound, the Ratio in assay [2] was 0.004.
